# Source: PubChem
# SENP6 block: SENP6 protease inhibition | Recombinant SENP6 catalytic domain, aminoluciferin luminescence | inhibition, % at 10 µM | Q9GZR1 | AID 2599 | 330,000 tested, 1.8% active;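 active means inhibition above about 50% at the single tested dose, limit read from the data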;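 further: plate controls were DMSO wells with enzyme for no effect and DMSO wells lacking enzyme for full effect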
# SENP1 inh: SENP1 (human) catalytic domain inhibition; inhibition, % at 10 µM; Q9P0U3; 360,000 tested, 0.21% active; recombinant SENP1 catalytic domain, CyPet-SUMO1-YPet FRET cleavage;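 active means inhibition at least 30% at 10 µM, raw YFP signal under a set limit, fluorescence ratio 0.5 to 1.5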;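 further: 0% = enzyme with DMSO and 100% = no enzyme wells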
#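 Test system: recombinant human SENP1 catalytic domain, His6-tagged / Medium: pH 8 Tris buffer with EDTA, NaCl, BME, BSA, NP40, catalase / Also added: SUMO1 FRET substrate flanked by Cypet and Ypet, 25 nM / Times: 50 min reaction at room temperature / Signal: FRET, CFP and YFP emission / Control set: no-enzyme low control and enzyme-plus-DMSO high control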
# HSP90 inh: inhibitors of HSP90 luciferase refolding in rabbit reticulocyte lysate; luciferase refolding luminescence, 3 h; inhibition, % at 5.6 µM; 290,000 tested, 0.91% active;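 active means inhibition above the screen-wide mean plus 3 SD, computed separately per campaign, cut at about 16% in these data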;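 further: 0% = DMSO wells and 100% = 60 µM geldanamycin wells; inhibitors lower the luminescence because luciferase stays unfolded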
# SENP7 block: blocks the human protease SENP7; recombinant SENP7, Z-RLRGG-aminoluciferin luminescence, 40 min; inhibition, % at 5 µM; 330,000 tested, 1.5% active; AID 434973;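 active means inhibition above about 50% at the single test dose, limit read from the data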;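 further: plate controls were DMSO with enzyme for no effect and no enzyme buffer wells for full effect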
# SENP8 block-1: blocks human SENP8 cleavage of Nedd8 substrate; Q96LD8; recombinant SENP8, Nedd8 substrate fluorescence; inhibition, % at 20 µM; 360,000 tested, 0.64% active; AID 602440; in the data active means inhibition mostly above about 40%, no sharp cut-off; inactive means mostly below about 27%
# Target sequence (Q96LD8 whole entry, looked up): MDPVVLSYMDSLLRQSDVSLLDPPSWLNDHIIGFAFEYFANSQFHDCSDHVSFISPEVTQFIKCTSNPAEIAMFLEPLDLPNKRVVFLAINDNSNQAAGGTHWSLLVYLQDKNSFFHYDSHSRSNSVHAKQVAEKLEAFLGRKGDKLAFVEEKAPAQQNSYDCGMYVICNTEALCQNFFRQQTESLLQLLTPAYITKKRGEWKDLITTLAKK
# SENP8 block-2: blocks the human protease SENP8 | inhibition, % at 10 µM | purified SENP8, Z-RLRGG-aminoluciferin cleavage, luminescence | 330,000 tested, 1.2% active | Q96LD8; in the data active means inhibition above about 50%
# SENP8 conf: human SENP8 inhibition, confirmed. shares compounds with SENP7 block. Recombinant SENP8, Z-RLRGG-aminoluciferin luminescence, 60 min. inhibition, % at 12.5 µM. 6,200 tested, 40% active. AID 488912;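 active means mean inhibition across replicates above about 50%, limit read from the data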
# SENP6 confirm: confirmation of human SENP6 protease inhibitors. shares compounds with SENP7 block. recombinant SENP6, Z-RLRGG-aminoluciferin luminescence. inhibition, % at 12.5 µM. 6,200 tested, 58% active
# SENP7 conf: human SENP7 inhibition, confirmed | inhibition, % at 12.5 µM | AID 488917 | 6,200 tested, 69% active | recombinant SENP7, Z-RLRGG-aminoluciferin luminescence, 40 min | shares compounds with SENP7 block
# Casp3 select: caspase-3 inhibition (SENP selectivity assay) | shares compounds with SENP7 block | purified caspase-3, Z-DEVD-aminoluciferin luminescence, 60 min | inhibition, % at 12.5 µM | 6,200 tested, 60% active | AID 488918;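 active means mean inhibition above about 50%, limit read from the data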;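 further: plate controls were enzyme with DMSO for no effect and wells without caspase-3 for full effect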
# Target sequence (P42574 28-227 limits assumed): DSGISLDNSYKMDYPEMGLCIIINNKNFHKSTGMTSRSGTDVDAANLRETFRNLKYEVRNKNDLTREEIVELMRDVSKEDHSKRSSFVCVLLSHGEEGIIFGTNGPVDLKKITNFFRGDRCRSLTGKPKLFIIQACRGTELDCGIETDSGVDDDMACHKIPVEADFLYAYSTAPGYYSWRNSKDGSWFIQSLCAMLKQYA
# SENP luc ctr: luminescence interference (SENP counter-screen) | shares compounds with SENP7 block | AID 488919 | inhibition, % at 12.5 µM | 6,200 tested, 39% active | Pre-incubated SENP8/Z-RLRGG-aminoluciferin, luciferase luminescence interference;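 active means mean inhibition above about 50% when retested at one dose, limit read from the data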;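 further: plate controls were DMSO wells with completed reaction for no effect and substrate without enzyme for full effect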
# The depositor's hits bear a star; · = no result given. Most compounds without a hit are left out; they make up all but 2.9% or so of the library.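 How the source made its calls, unless noted: active means mean inhibition above about 50% in the one-dose retest (limit read from the data); inactive means the rest.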
SMILES,SENP6 block,SENP1 inh,HSP90 inh,SENP7 block,SENP8 block-1,SENP8 block-2,SENP8 conf,SENP6 confirm,SENP7 conf,Casp3 select,SENP luc ctr
Cc1ccc(NC(=O)c2noc3c2CCCCC3)cc1C,44,3,10,62*,11,9,14,13,27,18,9
Cn1c(-c2nnn(-c3ccc(F)cc3)n2)cc2ccccc21,52*,·,6,11,·,39,17,10,13,8,-4
CC(/C=C1\SC(=S)N(NC(=O)c2ccccc2C)C1=O)=C\c1ccccc1,-19,0,0,-6,27,-6,·,·,·,·,·
Cc1cc(Br)cc(C=Nc2ccc(N3CCOCC3)cc2)c1O,29,87,·,73*,37,-6,12,12,-1,29,3
Cc1ccc(-c2noc(-c3cccs3)n2)cc1,95*,2,4,-5,10,95*,14,97*,103*,90*,70*
O=C(/C=C/c1cccc([N+](=O)[O-])c1)Nc1cc(C(=O)O)cc(C(=O)O)c1,-4,3,1,-5,16,5,·,·,·,·,·
N/C(=N\OC(=O)c1ccc(Cl)cc1)c1ccn[nH]1,73*,4,15,79*,10,58*,80*,77*,92*,87*,83*
Cc1cnc(NC(=O)c2cc3ccccc3o2)s1,68*,-2,38*,75*,-18,55*,38,31,61*,51*,36
Fc1ccc(CSc2nc3ccccc3[nH]2)cc1,83*,1,1,7,7,71*,83*,79*,94*,74*,79*
O=C(c1ccc([N+](=O)[O-])s1)N1CCCc2ccccc21,-6,2,5,4,29,4,·,·,·,·,·
COc1ccccc1C(=O)Nc1ccc2c(c1)CCCN2C(=O)c1ccccc1,90*,0,-5,84*,17,84*,85*,82*,95*,85*,76*
Cc1cccc(C(=O)Oc2cccc3c(O)cccc23)c1,-9,-2,0,0,9,-14,·,·,·,·,·
Cc1ccc(NC(=O)COC(=O)c2c(C)nn(-c3ccccc3)c2C)cc1,4,-3,·,5,2,-4,·,·,·,·,·
CN(C(=O)COC(=O)c1cc(=O)[nH]c2ccccc12)c1ccccc1,0,-1,·,-6,-313,-7,·,·,·,·,·
CCn1c(COc2ccccc2C)nc2ccccc21,75*,0,-2,47,18,58*,41,40,78*,53*,29
S=C(Nc1ccc(Cl)cc1)c1nc2ccccc2s1,18,-1,-2,57*,31,1,9,7,0,5,2
O=C(N[C@@H](Cc1ccccc1)C(=O)O)c1ccc(C(F)(F)F)cc1,3,3,8,-1,5,5,·,·,·,·,·
COc1ccc(Nc2nc(C)cc(C)n2)cc1Cl,70*,3,-3,67*,20,39,62*,59*,86*,68*,65*
COc1ccc(-c2cn3c(C)c(C(=O)Nc4ccncc4)sc3n2)cc1,-8,0,12,6,-268,-15,·,·,·,·,·
Clc1ccc(-c2ccc(C=Nc3ccc(N4CCOCC4)cc3)o2)cc1,-5,-68,-2,3,-103,-1,·,·,·,·,·
Cc1cc(C)nc(NNS(=O)(=O)c2ccc(Cl)cc2)n1,-4,1,·,5,9,5,·,·,·,·,·
COCCNC(=O)C1CCCN(S(=O)(=O)c2c(C)noc2/C=C/c2cccs2)C1 (stereo not given),-13,3,1,1,-6,4,·,·,·,·,·
COc1cccc(-c2nnc(Nc3nc4c(F)cccc4s3)o2)c1,90*,-31,-1,37,-278,84*,4,84*,2,60*,50*
COC(=O)/C=C1/S/C(=N/NC(=O)c2ccc(OC)cc2)NC1=O,-9,4,-2,5,13,-7,·,·,·,·,·
Clc1cc2nc(-c3cccnc3Cl)[nH]c2cc1Cl,77*,-42,2,73*,-207,38,3,8,90*,59*,1
SMILES,SENP6 block,SENP1 inh,HSP90 inh,SENP7 block,SENP8 block-1,SENP8 block-2,SENP8 conf,SENP6 confirm,SENP7 conf,Casp3 select,SENP luc ctr
Cc1ccc(C(=O)N=c2sccn2C)cc1C,82*,2,-4,83*,-195,67*,70*,70*,94*,86*,81*
O=C(N/N=C/c1cccnc1)c1ccc(NC(=O)c2cccc(Cl)c2)cc1,-8,-4,-2,-9,5,0,·,·,·,·,·
O=c1c2c(nc3cc(-c4cccc(Cl)c4)[nH]n13)CCC2,50*,0,1,57*,-270,45,-25,-11,12,20,-8
COc1cccc(NC(=O)n2ncc3c(C)cccc32)c1,99*,2,35*,100*,20,95*,100*,101*,103*,99*,98*
CC(=O)c1sc(NC(=O)c2ccccc2)nc1-c1ccccc1,75*,1,0,61*,0,63*,19,71*,88*,51*,54*
COC(=O)CCC(NC(=O)c1cc(-c2ccc3c(c2)OCCO3)oc1C)C(=O)OC (stereo not given),-10,-1,5,3,-14,0,·,·,·,·,·
COc1ccccc1NC(=O)COC(=O)c1c(C)nn(-c2ccccc2)c1C,93*,2,·,97*,5,95*,96*,96*,101*,95*,75*
Cc1ccc(CN=C2Nc3ccccc3CS2)cc1,89*,1,3,88*,14,83*,91*,91*,100*,84*,83*
Cc1cnc(NC(=O)c2ccc3c(c2)OCCO3)s1,91*,0,·,92*,-411,84*,47,84*,97*,79*,0
O=C(Nc1ccc([N+](=O)[O-])cc1)c1ccc(S(=O)(=O)N2CCCC2)cc1,4,2,-2,-11,8,-3,·,·,·,·,·
COc1ccc(/C=C2/SC(=S)N(CC(=O)O)C2=O)cc1OCc1ccc(Cl)cc1,0,-30,-4,5,-16,-5,·,·,·,·,·
